Test [1] has as its system MDA-MB-231. The test can be described thus: Cytotoxicity against human MDA-MB-231 cells after 48 hrs by WST1 assay. In kind it is functional, cell-based. The following applies: MDA-MB-231, 48 h.
Test [2] concerns OVCAR-3. The test can be described thus: Cytotoxicity against human OVCAR3 cells growth inhibition up to 250 uM after 2 days by WST1 assay. It is filed as functional, cell-based. A digest of the protocol:
(§1)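 Viability of human ovarian carcinoma NIH-OVCAR-3 cells, which express COX-1 but no detectable COX-2, after a 2-day compound treatment. Concentrations up to 250 μM tested. EC50 for growth inhibition derived from concentration–response curves.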
On the technique in general: Tetrazolium dyes change colour on reduction, which living cells bring about.

Test [3] addresses T1, Prostaglandin G/H synthase 1 (Ovis aries) (UniProt P05979).
T1 sequence (whole entry): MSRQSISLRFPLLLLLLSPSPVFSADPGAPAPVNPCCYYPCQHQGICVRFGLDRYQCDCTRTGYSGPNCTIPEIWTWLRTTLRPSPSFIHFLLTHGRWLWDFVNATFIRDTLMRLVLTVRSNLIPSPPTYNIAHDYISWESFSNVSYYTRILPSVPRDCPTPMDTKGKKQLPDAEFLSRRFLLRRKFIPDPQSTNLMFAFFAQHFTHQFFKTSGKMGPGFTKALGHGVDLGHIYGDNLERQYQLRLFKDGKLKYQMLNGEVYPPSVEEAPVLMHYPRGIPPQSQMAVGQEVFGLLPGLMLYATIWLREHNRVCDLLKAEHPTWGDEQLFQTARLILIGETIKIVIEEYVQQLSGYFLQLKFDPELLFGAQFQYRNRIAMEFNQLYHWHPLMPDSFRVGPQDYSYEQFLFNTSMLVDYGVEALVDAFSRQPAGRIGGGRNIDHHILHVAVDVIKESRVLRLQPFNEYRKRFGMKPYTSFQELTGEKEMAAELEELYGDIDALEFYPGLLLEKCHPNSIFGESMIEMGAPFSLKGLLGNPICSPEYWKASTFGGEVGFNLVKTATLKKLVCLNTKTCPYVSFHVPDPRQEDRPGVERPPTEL
The test can be described thus: Inhibition of ovine COX-1 using [14C] arachidonic acid as substrate at 4 uM preincubated for 17 mins before substrate addition measured after 3 mins by thin-layer chromatographic analysis. Summed up:
(§2)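 Purified ovine COX-1 or murine COX-2 preincubated with a single 4 μM inhibitor concentration for 17 min. […] Reaction quenched; radioactive products extracted and quantified. Mean ± SEM of two experiments.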

The target in test [4] is T2, Prostaglandin G/H synthase 1 (Ovis aries, UniProt P05979).
T2 sequence (P05979 whole entry): T1 sequence (whole entry)
In words: Inhibition of ovine COX-1 using [14C] arachidonic acid as substrate preincubated for 17 mins before substrate addition measured after 3 mins by thin-layer chromatographic analysis.

For test [5], the system named is OVCAR-3. In words: Cytotoxicity against human OVCAR3 cells after 2 days by WST1 assay. It is filed as functional, cell-based. The following applies: OVCAR-3, 48 h. A digest of the protocol: as §1
The target of test [6] is T3, Prostaglandin G/H synthase 2 (Mus musculus) (UniProt Q05769).
T3 sequence (whole entry): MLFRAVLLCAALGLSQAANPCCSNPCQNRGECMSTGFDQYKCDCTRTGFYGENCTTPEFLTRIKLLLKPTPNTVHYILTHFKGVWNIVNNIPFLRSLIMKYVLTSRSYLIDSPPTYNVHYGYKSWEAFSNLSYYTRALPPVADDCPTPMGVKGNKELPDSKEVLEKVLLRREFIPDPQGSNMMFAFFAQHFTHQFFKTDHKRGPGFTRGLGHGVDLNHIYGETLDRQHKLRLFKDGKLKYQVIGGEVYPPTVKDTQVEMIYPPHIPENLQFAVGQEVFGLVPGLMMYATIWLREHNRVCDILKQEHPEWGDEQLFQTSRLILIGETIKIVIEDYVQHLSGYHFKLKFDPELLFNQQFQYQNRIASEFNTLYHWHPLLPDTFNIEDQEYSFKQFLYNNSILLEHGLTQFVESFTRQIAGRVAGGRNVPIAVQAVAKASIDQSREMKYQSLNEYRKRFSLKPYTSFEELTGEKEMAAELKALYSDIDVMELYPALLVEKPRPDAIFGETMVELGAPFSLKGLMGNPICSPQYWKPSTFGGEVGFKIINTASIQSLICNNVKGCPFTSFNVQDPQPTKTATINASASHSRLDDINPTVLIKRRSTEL
The test can be described thus: Inhibition of mouse COX-2 using [14C] arachidonic acid as substrate at 4 uM preincubated for 17 mins before substrate addition measured after 3 mins by thin-layer chromatographic analysis. A digest of the protocol:
as §2

Test [7] concerns the target T4, Prostaglandin G/H synthase 2 (Homo sapiens) (UniProt P35354).
T4 sequence (whole entry): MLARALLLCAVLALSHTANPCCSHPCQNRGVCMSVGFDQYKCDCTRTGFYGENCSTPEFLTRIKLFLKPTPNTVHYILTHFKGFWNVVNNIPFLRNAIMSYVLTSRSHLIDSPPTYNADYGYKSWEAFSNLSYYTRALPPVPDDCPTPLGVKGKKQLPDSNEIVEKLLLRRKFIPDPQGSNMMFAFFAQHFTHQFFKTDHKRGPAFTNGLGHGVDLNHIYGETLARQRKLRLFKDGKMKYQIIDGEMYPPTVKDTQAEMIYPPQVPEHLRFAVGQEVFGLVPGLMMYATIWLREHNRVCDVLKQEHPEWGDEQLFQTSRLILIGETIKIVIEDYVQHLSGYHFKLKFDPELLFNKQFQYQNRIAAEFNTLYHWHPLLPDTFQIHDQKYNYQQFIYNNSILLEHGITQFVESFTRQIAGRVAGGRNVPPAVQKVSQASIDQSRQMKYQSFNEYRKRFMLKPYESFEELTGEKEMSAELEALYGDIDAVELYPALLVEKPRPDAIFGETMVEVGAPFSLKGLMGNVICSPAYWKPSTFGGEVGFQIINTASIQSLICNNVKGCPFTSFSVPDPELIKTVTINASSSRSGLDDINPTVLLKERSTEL
The test can be described thus: Inhibition of COX-2 in human HNSCC 1483 cells using [14C] arachidonic acid as substrate at 5 uM preincubated for 30 mins before substrate addition measured after 30 mins. In kind it is cell-based.

Test [8] has as its target T5, Prostaglandin G/H synthase 2 (Mus musculus, UniProt Q05769).
T5 sequence (Q05769 whole entry): T3 sequence (whole entry)
The test can be described thus: Inhibition of mouse COX-2 using [14C] arachidonic acid as substrate preincubated for 17 mins before substrate addition measured after 3 mins by thin-layer chromatographic analysis.

Test [9] has as its target T1, Prostaglandin G/H synthase 1 (Ovis aries). In words: Inhibition of ovine COX-1 using [14C] arachidonic acid as substrate at 25 uM preincubated for 17 mins before substrate addition measured after 3 mins by thin-layer chromatographic analysis.

Activity calls are given as the source filed them. The rule behind the calls is not given here.

As usually defined, the EC50 is the concentration that produces a half-maximal response. A high value points to lower potency in that assay. Compound `CSc1ccc(/C=C2/C(C)=C(CC(=O)O)c3cc(F)ccc32)cc1` [SULINDAC SULFIDE] displayed an EC50 in test [1] of 209 µM. Further, the “growth inhibition (GI)” value in [2] is “inactive”.

One may read the inhibition as the change of the read-out against control, counted positive when it falls. What is called IC50 is the concentration needed to halve the response being measured. Lower therefore signals greater potency in that assay. `CC(C)(C(=O)O)C1=C/C(=C\c2ccc(-c3ccccc3)cc2)c2ccc(F)cc21`: the inhibition in [3] was 58%. Further, the IC50 in test [4] was determined as 2.2 µM.

In the case of `O=C(O)CC1=C/C(=C\c2ccc(-c3ccccc3)cc2)c2ccc(F)cc21`, the concentration for a half-maximal effect (EC50) amounted to 141 µM in test [1] and 132 µM in test [5]. Besides, the results for the inhibition in test [3] and in test [6] were 75% and 1%, respectively. Further, the inhibition entry in [7] is “inactive”. Moreover, the IC50 in [4] was 0.57 µM; in test [8], above 4 µM.

Regarding `COc1ccc2c(c1)C(CC(=O)O)=C/C2=C\c1ccc(SC)cc1`, the inhibition in test [9] stood at 19%.

For the compound `CCOC(=O)CC1=C/C(=C\c2ccc(-c3ccccc3)cc2)c2ccc(F)cc21`, the figures for the inhibition in test [3] and in [6] were 64% and 28%, respectively. For the same compound, in test [4], the IC50 was 1.1 µM.

Regarding `CCOC(=O)C(C)(C)C1=C/C(=C\c2cc(-c3ccc(C)cc3)on2)c2ccc(F)cc21`, the inhibition in [3] amounted to 37%; in test [6] it was 0%.

Regarding `COC(=O)CC1=C/C(=C\c2ccc(SC)cc2)c2ccc(F)cc21`, the results for the inhibition in test [3] and in [6] were 39% and 9%, respectively.

With `CSc1ccc(/C=C2\C=C(CC(N)=O)c3cc(F)ccc32)cc1`, the inhibition was determined as 21% in test [3] and 5% in test [6].

With `O=C(O)CC1=C/C(=C\c2ccc3ccccc3c2)c2ccc(F)cc21`, the figures for the inhibition in test [3] and in [6] were 75% and 34%, respectively.

With `CSc1ccc(/C=C2\C=C(CC(=O)O)c3cc(F)ccc32)cc1`, the midpoint of the response in test [5], the EC50, lay at 223 µM. The inhibition in [3] was 65%; in test [6], 10%. In addition, the inhibition entry in test [7] was “inactive”.

As to `CC(C)(C)Oc1ccc(/C=C2\C=C(CC(=O)O)c3cc(F)ccc32)cc1`, the inhibition in test [3] stood at 17%; in test [6], 5%.

With `O=C(O)CC1=C/C(=C\c2ccc(-c3ccccc3)c(F)c2)c2ccc(F)cc21`, the inhibition worked out at 44% in test [3] and 34% in [6].

As to `C[S+]([O-])c1ccc(/C=C2\C=C(CC(=O)O)c3cc(F)ccc32)cc1` (configuration not stated), the inhibition was 27% in test [3] and 8.5% in test [6].

On to `CCOC(=O)C(C)(C)C1=C/C(=C\c2ccc3c(c2)Cc2ccccc2-3)c2ccc(F)cc21`, for which the inhibition in test [3] stood at 34%; in test [6], 18%.

As to `CC(C(=O)O)C1=C/C(=C\c2ccc(-c3ccccc3)cc2)c2ccc(F)cc21` (configuration not stated), the inhibition in test [3] was determined as 30%. For the same compound, the inhibition entry in [6] is “inactive”.

Take `CSc1ccc(/C=C2\C=C(CC(=O)NS(=O)(=O)c3ccc4ccccc4c3)c3cc(F)ccc32)cc1`: the inhibition stood at 74% in [3] and 26% in [6].

With `O=C(O)CC1=C/C(=C\c2ccc3c(c2)Cc2ccccc2-3)c2ccc(F)cc21`, the figures for the inhibition in [3] and in test [6] were 70% and 26%, respectively.

In test [5], `CC1=C(CC(=O)O)c2cc(F)ccc2/C1=C/c1ccc([S+](C)[O-])cc1` (configuration not stated) [SULINDAC SULFOXIDE] displayed an EC50 of 210 µM.

On to `CCOC(=O)C(C)(C)C1=C/C(=C\c2ccc(-c3ccc(F)cc3)cc2)c2ccc(F)cc21`, for which the inhibition turned out to be 10% in test [3] and 0% in test [6].

In the case of `CSc1ccc(/C=C2\C=C(CC(=O)NS(=O)(=O)C(F)(F)F)c3cc(F)ccc32)cc1`, in test [1], the 50% effective concentration (EC50) is 215 µM. The inhibition in test [3] worked out at 65%; in test [6] it was 15%.

Consider `O=C(O)CC1=C/C(=C\c2ccc(S(=O)(=O)C(F)(F)F)cc2)c2ccc(F)cc21`, for which the inhibition in test [3] was 34%; in [6], 16%.

`O=C(O)CC1=C/C(=C\c2ccc(C(F)(F)F)cc2)c2ccc(F)cc21`: the inhibition in [3] stood at 81%; in test [6], 60%.

`CSc1ccc(/C=C2\C=C(CC(=O)NS(=O)(=O)c3ccc(C(C)=O)cc3)c3cc(F)ccc32)cc1`: the inhibition was 3.5% in test [3] and 26% in test [6].

Consider `CCOC(=O)C(C)(C)C1=C/C(=C\c2ccc(SC)cc2)c2ccc(F)cc21`, for which the inhibition came to 43% in [3] and 0% in test [6].

In the case of `C#CCOc1ccc(/C=C2\C=C(CC(=O)O)c3cc(F)ccc32)cc1OCC`, the inhibition in test [3] amounted to 68%; in test [6] it was 20%.

Values taken from ChEMBL document CHEMBL2062428, “Cyclooxygenase-1-selective inhibitors based on the (E)-2'-des-methyl-sulindac sulfide scaffold” (J Med Chem, 2012).
